Laboratory results published in ChEMBL document CHEMBL1150393, “Evaluation of radiolabeled (hetero)aromatic analogues of N-(2-diethylaminoethyl)-4-iodobenzamide for imaging and targeted radionuclide therapy of melanoma” (J Med Chem, 2008).

Assays:
[1] = Binding affinity to melanin in phosphate buffer solution; set-up: concentration or dose not given beside the values; conditions: tested as the 125I-labelled form
[2] = Binding affinity to melanin in water; set-up: concentration or dose not given beside the values; conditions: tested as the 125I-labelled form
[3] = Drug excretion in mouse B16-F0 cells bearing C57BL/6 mouse urine at 0.74 to 0.92 MBq, iv after 72 hrs; format: ADME, organism-based; conditions: in vivo
Outline: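 Urine was collected from two B16-F0 tumour-bearing C57BL6 mice for up to 72 h after iv tail-vein injection of the [¹²⁵I]-labelled compound (0.1 µmol). Samples were counted to give cumulative urinary excretion as %ID.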

[4] = Biodistribution in tumor of C57BL/6 mouse bearing mouse B16-F0 cells at 0.74 to 0.92 MBq, iv after 6 hrs; format: ADME, organism-based, Neoplasm; conditions: in vivo
Outline: (§1)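 [¹²⁵I]-labelled compound given iv by tail vein (0.1 µmol per mouse) to male C57BL6 mice bearing s.c. B16-F0 flank tumours (5 × 10⁵ cells in PBS). Two mice per time point were killed by CO₂, frozen in liquid nitrogen and cut into 40 µm cryosections, eight slices per mouse. Slice radioactivity was read on a multiwire proportional counter, converted to kBq/g and reported as %ID/g.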

[5] = Biodistribution in tumor of C57BL/6 mouse bearing mouse B16-F0 cells at 0.74 to 0.92 MBq, iv after 24 hrs; format: ADME, organism-based, Neoplasm; conditions: in vivo; outline: as §1
[6] = Biodistribution in tumor of C57BL/6 mouse bearing mouse B16-F0 cells at 0.74 to 0.92 MBq, iv after 3 hrs; format: ADME, organism-based, Neoplasm; conditions: in vivo; outline: as §1
[7] = Biodistribution in tumor of C57BL/6 mouse bearing mouse B16-F0 cells at 0.74 to 0.92 MBq, iv after 72 hrs; format: ADME, organism-based, Neoplasm; conditions: in vivo; outline: as §1

## CCN(CC)CCNC(=O)c1cc2c(I)cccc2cn1
[1]
  Activity: 45.2%
[2]
  Activity: 87%

## CCN(CC)CCNC(=O)c1cc2cc(I)ccc2o1
[1]
  Activity: 45.2%
[2]
  Activity: 87%

## CCN(CC)CCNC(=O)c1nc2cc(I)ccc2[nH]1
[1]
  Activity: 47.1%
[2]
  Activity: 84.5%

## CCN(CC)CCNC(=O)c1c[nH]c2ccc(I)cc2c1=O
[1]
  Activity: 59%
[2]
  Activity: 86.7%

## CCN(CC)CCNC(=O)c1ccc(I)nc1
[1]
  Activity: 3.5%
[2]
  Activity: 28.1%

## CCN(CC)CCNC(=O)c1ccc2cncc(I)c2n1
[1]
  Activity: 35.3%
[2]
  Activity: 44.8%

## CCN(CC)CCNC(=O)c1cc2c(I)cccc2s1
[1]
  Activity: 56.1%
[2]
  Activity: 87.6%

## CCN(CC)CCNC(=O)c1ccc(I)cc1
[3]
  Activity: 83.1%
[4]
  Drug uptake: 7.7 % ID/g
[5]
  Drug uptake: 3.7 % ID/g
[6]
  Drug uptake: 9.1 % ID/g
[7]
  Drug uptake: 0.8 % ID/g
